Structures are written as SMILES.

Assay [1] is described as follows: Cell cycle arrest in human T24 cells assessed as increase in p21 level after 24 hrs by Western blotting analysis. The conditions noted are these: T-24. In kind it is functional, cell-based. The method, boiled down: (§1)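 T24 cells treated at […] for 24 h and lysed in ice-cold RIPA buffer with protease inhibitors and NaF. Protein measured by Bradford; 30 micrograms per lane run on 12% SDS-PAGE and transferred to PVDF. Blocked 2 h at room temperature, primary antibody overnight at 4 C, HRP secondary (1:2000) 1 h, chemiluminescence detection.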
For orientation: In western blotting, separated proteins are transferred to a membrane and probed.

For assay [2], the system named is T-24. Nature of the assay: Induction of apoptosis in human T24 cells assessed as viable cells at 10 uM after 24 hrs by annexin-V-FITC/propidium iodide staining-based flow cytometry (reference value: 93.5%). The conditions noted are these: T-24, 24 h, read-out: Activity. It counts as functional. (In general: Flow cytometry measures light scatter and fluorescence of single cells or particles in a stream.)

Assay [3] in a line: Cytotoxicity against human T24 cells after 2 days by MTT assay. In kind it is functional, cell-based. The conditions noted are these: T-24, 48 h. In short, it runs like this: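 Cells grown in medium with 10% heat-inactivated FBS at 37 C under 5% CO2. Compounds dissolved in medium with 1% DMSO; controls received 1% DMSO. After 2 days, MTT (10 mg/mL) added for 4 h, formazan dissolved in DMSO and absorbance read at 570/630 nm. Survival taken relative to negative control; IC50 by Bliss method (n = 5), at least three independent experiments.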
Background: Tetrazolium assays rely on reduction of a dye to a coloured formazan, in cell work by metabolically active cells.

Assay [4] concerns T-24. Description: Induction of apoptosis in human T24 cells assessed as early apoptotic cells at 20 uM after 24 hrs by annexin-V-FITC/propidium iodide staining-based flow cytometry (reference value: 2.74%). In kind it is functional.
Assay [5] concerns T-24. Description: Induction of apoptosis in human T24 cells assessed as reduction in cellular volume after 24 hrs by Hoechst 33258 staining-based fluorescence microscopic analysis relative to control. It counts as functional, cell-based. The method, boiled down:
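T24 cells on cover slips exposed 24 h at 5, 10 and 20 µM, with untreated cells as control. Fixed in 4% paraformaldehyde for 10 min, washed with PBS and stained with Hoechst 33258 for 5 min. Nuclei were viewed by fluorescence microscopy at 350 nm excitation and 460 nm emission.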

Assay [6] can be described thus: Cell cycle arrest in human T24 cells assessed as accumulation at G1 phase at 10 uM after 48 hrs by Rnase A/propidium iodide staining-based flow cytometry (reference value: 34.43%). To be noted: T-24. In kind it is functional. In short, it runs like this:
(§2)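 T24 cells exposed to […] for 48 h, washed with ice-cold PBS, then fixed and permeabilized overnight in ice-cold 70% ethanol. RNase A (100 mg/mL) treatment at 37 C for 30 min, then PI staining (1 mg/mL) in the dark at 4 C for 30 min. Flow cytometry gave the percentage of cells in G1, S and G2 phase.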

Assay [7] in a line: Induction of apoptosis in human T24 cells assessed as Bax upregulation after 24 hrs by qRT-PCR analysis. To be noted: T-24. It counts as functional, cell-based. The method, boiled down:
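T24 cells treated at […] for 24 h before RNA extraction. SYBR Green qRT-PCR with 500 nM primers: 2 min at 50 C, 10 min at 95 C, then 40 cycles of 15 s at 95 C and 1 min at 60 C. Expression by the ΔCt method against actin, normalized to untreated cells; run in triplicate.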

Assay [8] in a line: Cell cycle arrest in human T24 cells assessed as increase in p27 level after 24 hrs by Western blotting analysis. It counts as functional, cell-based. The conditions noted are these: T-24. The method, boiled down: as §1
Assay [9] can be described thus: Cell cycle arrest in human T24 cells assessed as accumulation at S phase at 20 uM after 48 hrs by Rnase A/propidium iodide staining-based flow cytometry (reference value: 62%). In kind it is functional. The conditions noted are these: T-24. The method, boiled down: as §2

On to `COc1ccc2c(c1)/C(=N\O)C(c1c[nH]c3ccc(OC)cc13)=N2`, for which the Activity entry in assay [1] was “Dose-dependent effect”; in [4], 32.7%; in [5] it was “Dose-dependent effect”; in assay [6], 57%; in [7] it was “Dose-dependent effect”; in assay [8], “Dose-dependent effect”. For the same compound, in assay [9], the Activity worked out at 28.4%. Besides, the viability at 10 µM in assay [2] amounted to 79.9%. Besides, the IC50 in [3] came out at 4.31 µM.

The term IC50 denotes the concentration that inhibits the measured activity by half. Read a low IC50 as inhibition by little substance.

The values are drawn from ChEMBL document CHEMBL3414514, “Synthesis and pharmacological evaluation of novel bisindole derivatives bearing oximes moiety: identification of novel proapoptotic agents” (Eur J Med Chem, 2015).
